TROY signal inh: inhibitors of TROY-driven NF-kB signaling, primary screen, Q293 LMP1-TROYcd cells, NF-kB luciferase, uHTS; inhibition, % at 10 µM; Q293 LMP1-TROYcd NF-kB luciferase reporter, 4 h; AID 1347056, 2019; 360,000 compounds, 0.98% hits;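 active = compounds whose plate-normalised and pattern-corrected inhibition of the luciferase reporter signal at the single screening dose is 50% or more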
HIF activator: HIF pathway transcriptional activators, primary screen, cell-based, U2OS HRE-luciferase, luminescence; U2OS HRE-luciferase reporter; normalized: DMSO 0%, desferrioxamine 100%; activation, % at 7.5 µM (by protocol); 300,000 compounds, 0.32% hits; AID 1910, 2009;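 active = mean activation of at least 10% of the iron chelator positive control signal, with at least half of replicates also reaching 10%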
NR2E3 ag-1: inhibitors of NR2E3-RetCOR corepressor binding, primary screen, NR2E3 agonist project, biochemical, TR-FRET, GST-NR2E3, biotin-RetCOR; Photoreceptor-specific nuclear receptor (Homo sapiens), Q9Y5X4; 1536-well; inhibition of corepressor binding, % at 4.78 µM; 320,000 compounds, 0.12% hits; AID 2300, 2010;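 active = percent inhibition above the cutoff of mean plus 3 SD of all tested compounds, set per screening campaign, cut at about 20% in these data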
Target sequence (Q9Y5X4 whole entry, looked up): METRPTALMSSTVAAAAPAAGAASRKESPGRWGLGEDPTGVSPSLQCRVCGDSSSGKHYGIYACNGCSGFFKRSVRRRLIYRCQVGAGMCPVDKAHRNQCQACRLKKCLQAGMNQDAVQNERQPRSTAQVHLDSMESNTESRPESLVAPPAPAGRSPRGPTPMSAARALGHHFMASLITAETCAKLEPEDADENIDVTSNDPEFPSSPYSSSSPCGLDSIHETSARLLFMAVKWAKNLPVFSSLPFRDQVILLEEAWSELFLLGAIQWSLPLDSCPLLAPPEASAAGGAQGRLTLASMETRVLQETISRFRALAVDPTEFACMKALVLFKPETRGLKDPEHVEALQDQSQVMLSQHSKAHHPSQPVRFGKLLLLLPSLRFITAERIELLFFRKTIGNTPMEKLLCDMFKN
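Assay system: NR2E3–RetCOR corepressor complex. Quantity: 1.35 nM GST-NR2E3. Buffer or medium: pH 7.5 Tris-based buffer. Reagent: biotinylated RetCOR corepressor at 7 nM final. Schedule: 5 h at 4 °C. Detection: TR-FRET, emission read at 617 and 671 nm. Replicates: one well per compound, singlicate testing.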
EBV LMP1 NFkB: EBV LMP1-driven NF-kappaB luciferase reporter inhibitors, primary screen, cell-based, luminescence, single point; LMP1-induced NF-kappaB luciferase reporter cells; inhibition, % at 12.5 µM; 350,000 compounds, 0.69% hits; in the data active = inhibition above about 41%
NR2E3 ag-2: NR2E3 agonists in two-hybrid cells, primary screen, cell-based, luminescence, CHO-S, Gal4-NCOR/VP16-NR2E3; 360,000 compounds, 0.35% hits; inhibition of corepressor binding, % at 3.98 µM; AID 602229, 2012; luciferase;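 active = inhibition above the mean of all tested compounds plus 3 SD, cut at about 70% in these data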;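 note: higher means lower luciferase signal from less NR2E3 corepressor binding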
Large screens that a line does not name were inactive. The list is not random: actives were taken first. Their share in the collection is about 2%.

CCOc1cc(N2CCOCC2)c(OCC)cc1NC(=O)CN1C(=O)NC2(CCCCC2C)C1=O (configuration not stated)	none (no result: HIF activator, NR2E3 ag-1)
Oc1cccc(/C=N/Nc2cc(N3CCOCC3)nc(N3CCOCC3)n2)c1	none
Cc1c(C(=O)NCCC#N)sc(=O)n1Cc1ccccc1F	none (no result: HIF activator, NR2E3 ag-1, EBV LMP1 NFkB)
Nn1c(=S)[nH]c2sc3c(c2c1=O)CCCC3	TROY signal inh 75
O=C(Nc1ccn(Cc2c(F)c(F)cc(F)c2F)n1)c1ccc(COc2ccccc2Cl)cc1	none
Cc1ccc(C(=O)N/N=C/c2cc(Br)ccc2O)cn1	HIF activator 16
O=C(NCCCN1CCCCC1)c1ccc2c(c1)NC(=O)c1ccccc1S2	EBV LMP1 NFkB 57
Cc1ccc(C(=O)NCC(=O)N(C)Cc2cccc(F)c2)s1	EBV LMP1 NFkB 51 (no result: HIF activator, NR2E3 ag-1)
COC(=O)CSc1cnc2ccccc2n1	none
CN1CCCN(S(=O)(=O)c2cccc(C(F)(F)F)c2)c2nc3ccccc3nc21	none (no result: HIF activator)
CCOC(=O)c1c(NC(=O)C2C3CCC(O3)C2C(=O)O)sc(C)c1-c1ccc(F)cc1 (configuration not stated)	EBV LMP1 NFkB 80
CN(C)CCCN(C(=O)CCSc1ccccc1)c1nc2cc3c(cc2s1)OCO3	none
Cc1ccccc1NC(=O)N1CCCC(c2nc(-c3ccc(C(C)C)cc3)no2)C1 (configuration not stated)	TROY signal inh 74.0
Cc1cccc(Nc2nc(N3CCCCC3)nc(N3CCCCC3)n2)c1	none
Cc1cc(S(=O)(=O)ON2C(=O)c3ccccc3C2=O)ccc1F	HIF activator 37.1
O=C(Nc1cccc2c1CCCC2)c1cc([N+](=O)[O-])ccc1Cl	EBV LMP1 NFkB 54.1
CC(=O)Nc1cccc(OCC(O)Cn2c(C)nc3ccccc32)c1 (configuration not stated)	none
Cc1ccc(S(=O)(=O)N2CCN(S(=O)(=O)N3CCC(C)CC3)CC2)c(C)c1	none
CN(Cc1ccccc1)C(=O)c1ccc(NC(=O)C2=CSCCO2)cc1	none
O=C(/C=C/[C@H]1O[C@@H](n2ccc(=O)[nH]c2=O)[C@H](O)[C@@H]1O)NCc1cccnc1	none (no result: HIF activator, NR2E3 ag-1, EBV LMP1 NFkB)
C(=N\Nc1nc(Nc2ccccc2)nc(N2CCOCC2)n1)/c1c[nH]c2ccccc12	none (no result: TROY signal inh, EBV LMP1 NFkB, NR2E3 ag-2)
c1csc(CNc2ncnc3ccc(-c4ccoc4)cc23)c1	TROY signal inh 55, EBV LMP1 NFkB inconclusive (no result: HIF activator)
NC(=S)NNc1ccnc2cc(Cl)ccc12	none
Cc1cc(C)n2nc(C(=O)NCc3cccc(C(F)(F)F)c3)nc2n1	TROY signal inh 51.1
OC(c1ccc(F)c(F)c1)c1nc(-c2ccc3ccccc3c2)cs1 (configuration not stated)	none (no result: HIF activator, NR2E3 ag-1, EBV LMP1 NFkB)
COCCn1c(C)cc(C(=O)CSc2nc3ccccc3s2)c1C	TROY signal inh 60 (no result: HIF activator)
c1ccc2c3c([nH]c2c1)C(C1CCCCC1)N(Cc1ncc[nH]1)CC3 (configuration not stated)	EBV LMP1 NFkB 72.9
CC(NC(=O)c1ccc(N(C)C)cc1)C(c1cccs1)N1CCN(C)CC1 (configuration not stated)	TROY signal inh 62.4
Cc1ccc(C)c(C(=O)CN2C(=O)c3ccccc3S2(=O)=O)c1	none
CCOC(=O)N1CCC(Nc2c(-c3ccc(C)c(C)c3)c(=O)c2=O)CC1	EBV LMP1 NFkB 53.1
Cc1cccc(C)c1NC(=O)CN(C)C(=O)C1CCN(c2ncnc3sc(C)c(C)c23)CC1	none
Cc1cccc(CN(C)C[C@H]2OCc3cnnn3CCCC(=O)N([C@@H](C)CO)C[C@@H]2C)c1	none (no result: HIF activator, NR2E3 ag-1)
CC(=O)OCC1CC(COC(C)=O)C(COC(C)=O)CC1COC(C)=O (configuration not stated)	none (no result: HIF activator, NR2E3 ag-1)
COc1cccc(NC(=O)N2CCc3nc(Nc4ccc(C(C)C)cc4)ncc3C2)c1	TROY signal inh 71.0 (no result: HIF activator, NR2E3 ag-1, EBV LMP1 NFkB)
CCC(C)(C)NC(=O)CN(C(=O)CCC(=O)Nc1nccs1)c1ccc2c(c1)OCCO2	TROY signal inh 52
Cc1ccc(-c2cc(N)n3nc(-c4ccc(C)cc4)cc3n2)cc1	EBV LMP1 NFkB 52
Cc1c(C(=O)OCCOc2ccccc2)[nH]c2c1C(=O)CCC2	TROY signal inh 66.1
O=C(O)c1ccc(CN2C(=O)c3cccc4c([N+](=O)[O-])ccc(c34)C2=O)cc1	TROY signal inh 71.0 (no result: NR2E3 ag-1)
Cc1nnc(NC(=O)c2c(F)cccc2F)s1	EBV LMP1 NFkB 53
FC(F)C(F)(F)Oc1cccc(Nc2nccn3c(-c4ccc5ccccc5c4)cnc23)c1	none (no result: HIF activator, NR2E3 ag-1, EBV LMP1 NFkB)
COc1ccccc1C/C(N)=N/O	HIF activator 204.1
CN(C)S(=O)(=O)Oc1cccc(C(=O)Nc2ccccc2Cl)c1	none
CC(=O)NC(c1cccs1)c1cc(F)c2cccnc2c1O (configuration not stated)	EBV LMP1 NFkB 53 (no result: HIF activator)
O=C(/C(=C/O)N=Nc1ccccc1Cl)c1ccccc1	TROY signal inh 51.7
CCOc1ccc2nc(COC(=O)c3ccncc3)c(C(=O)c3ccccc3)[n+]([O-])c2c1	TROY signal inh 61 (no result: EBV LMP1 NFkB)
COc1ccccc1-n1cnc2cc(NCc3ccccn3)ccc21	TROY signal inh 55.7
O=C(N/N=C/c1cc(Br)ccc1O)c1ccccc1Cl	HIF activator 26, EBV LMP1 NFkB 51
COc1cccc(CNc2nc(NCC3CC3)nc3ccsc23)c1OC	none (no result: HIF activator, NR2E3 ag-1, EBV LMP1 NFkB)
COc1ccc2cc(C(=O)N(C)CC(=O)Nc3ccccc3Br)ccc2c1	none (no result: HIF activator)
Cn1c(SCC(=O)N2CCCC2)nc2ccccc21	none
COc1ccc(NC(=O)N(C)C[C@H]2Oc3c(NC(=O)c4nc5ccccc5s4)cccc3C(=O)N([C@@H](C)CO)C[C@H]2C)cc1	none (no result: HIF activator, NR2E3 ag-1)
COc1ccc2c(c1)CC/C(=C\Nc1ccc3c(c1)OCO3)C2=O	none
CC(C)[C@@H](NC(=O)C1CCC(CNC(=O)[C@H](Cc2ccccc2)NC(=O)OC(C)(C)C)CC1)C(=O)O (some centres not stated)	none (no result: NR2E3 ag-1)
O=c1[nH]cnc2c1ncn2[C@@H]1O[C@H](CO)[C@@H](O)[C@H]1O	EBV LMP1 NFkB 80
CC(OC(=O)c1cccc([N+](=O)[O-])c1)C(=O)NCc1ccc2c(c1)OCO2 (configuration not stated)	none
O=C(NN=Cc1c(O)ccc2ccccc12)c1ccc2c(c1)OCO2	EBV LMP1 NFkB 74 (no result: HIF activator, NR2E3 ag-1)
CCCOc1cccc(C2C(C(=O)c3ccco3)=C(O)C(=O)N2CCCn2ccnc2)c1 (configuration not stated)	HIF activator 39.0
O=C1[C@H]2[C@@H](c3ccccc3)N[C@]3(CCCN(CC4CCCCC4)C3=O)[C@H]2C(=O)N1Cc1ccccc1	none (no result: HIF activator, NR2E3 ag-1)
COc1ccc(NC2=NCC(Cc3ccc(Br)cc3)S2)cc1 (configuration not stated)	EBV LMP1 NFkB 65.7
O=c1cc(C(F)(F)F)[nH]c2c(C(F)(F)F)cccc12	TROY signal inh 58, NR2E3 ag-2 101
CNS(=O)(=O)c1cccc(C(=O)OCc2cc(=O)oc3c(C)c(O)ccc23)c1	TROY signal inh 51
O=C(N/N=C/c1c(O)ccc2ccccc12)c1ccc(CO)nc1	HIF activator 34
COc1cccc(/C=N/NC(=O)CN2CC(c3ccccc3)CC2=O)c1OC (configuration not stated)	EBV LMP1 NFkB 74.6
O=C(Nc1ccc(F)cc1)C1CCCN(C2=NS(=O)(=O)c3ccccc32)C1 (configuration not stated)	none (no result: HIF activator)
Cc1ccc(C(=O)O)cc1N1C(=O)c2cccc3c([N+](=O)[O-])ccc(c23)C1=O	none

Screens: PubChem BioAssay, several laboratories
